As usually defined, the EC50 is the concentration at which the effect is half-maximal.

Where a SMILES comes first, the peptide text is derived from it. [ ]: non-standard residue; d: D form. aThr = C[C@H](O)[C@H](N)C(=O)O

For 21 compounds, CC50 and EC50 results are on record in ChEMBL document CHEMBL1240406, “Identification of novel human immunodeficiency virus type 1-inhibitory peptides based on the antimicrobial peptide database” (Antimicrob Agents Chemother, 2010).

Series [1] is described as follows: Cytotoxicity against human CEM-SS cells infected with HIV1 3B after 6 days by XTT assay. The series is classed as cell-based. The following applies: read-out: TC50. In general terms: Formazan colour is commonly taken as a measure of viable cells.
For series [2], the system named is Human immunodeficiency virus 1. In words: Antiviral activity against HIV1 3B infected in human CEM-SS cells assessed as inhibition of viral replication after 6 days by XTT assay. The series is classed as functional, organism-based. Conditions: Human immunodeficiency virus 1, 3B, CEM-SS, 144 h. The method, boiled down: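 Peptides were added in triplicate at six serial concentrations, 0.32–100 μg/ml. Cultures were held at 37°C, 5% CO2 for 6 days, then stained with XTT. EC50 (virus inhibition) and TC50 (cell viability) were derived from the XTT read-out, and TI was taken from these.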

On to H-RQRVEELSKFSKKGAAARRRK-OH [Misgurin], for which the CC50 at 144 h in series [1] was over 40 µM. The EC50 in series [2] was over 40 µM.

Regarding `CC[C@H](C)[C@H](NC(=O)[C@H](CO)NC(=O)[C@H](CC(C)C)NC(=O)[C@H](Cc1ccccc1)NC(=O)CN)C(=O)N[C@@H](CC(C)C)C(=O)N[C@@H](CCCCN)C(=O)N[C@@H](CCCCN)C(=O)N[C@H](C(=O)N[C@@H](CC(C)C)C(=O)N1CCC[C@H]1C(=O)N[C@@H](CCCCN)C(=O)N[C@H](C(=O)N[C@@H](CCSC)C(=O)N[C@@H](C)C(=O)N[C@@H](Cc1cnc[nH]1)C(=O)N[C@@H](CCSC)C(=O)N[C@@H](CCCCN)C(N)=O)C(C)C)C(C)C` [MELECTIN], the CC50 at 144 h in series [1] was 7.75 µM.

As for H-GLNTLKKVFQGLHEAIKLINNHVQ-OH, the CC50 at 144 h in series [1] was over 36.8 µM. Besides, in series [2], the EC50 was found to be 35.7 µM.

For H-GAWKNFWSSLRKGFYDGEAGRAIRR-OH, the CC50 at 144 h in series [1] is over 34.1 µM. Further, the concentration for a half-maximal effect (EC50) in series [2] is over 34.1 µM.

Regarding H-KGRGKQGGKVRAKAKTRSS-OH [Parasin I], the CC50 at 144 h in series [1] is over 50 µM. Moreover, the half-maximal effective concentration (EC50) in series [2] was over 50 µM.

Take H-NLVSGLIEARKYLEQLHRKLKNRKV-OH: the CC50 at 144 h in series [1] was over 33.3 µM. The concentration giving a half-maximal response (EC50) in series [2] is over 33.3 µM.

As to H-GFGKAFHSVSNFAKKHKTA-NH2 [STYELIN A], the CC50 at 144 h in series [1] was over 48.5 µM. The concentration giving a half-maximal response (EC50) in series [2] was over 48.5 µM.

For “H-FFHHIFRGIVHVGKTIHRLVTG-OH [Piscidin 3]”, in series [1], the CC50 at 144 h came to 6.9 µM.

As for H-VDKPDYRPRPRPPNM-OH [Metalnikowin I], the CC50 at 144 h in series [1] was over 54.4 µM. Besides, the concentration giving a half-maximal response (EC50) in series [2] is over 54.4 µM.

Regarding H-ILGPVLGLVSDTLDDVLGIL-OH, in series [1], the CC50 at 144 h is over 49.4 µM. In series [2], the half-maximal effective concentration (EC50) is over 49.4 µM.

On to H-GIWSDLAEIIKKF-OH, for which the CC50 at 144 h in series [1] is over 65.8 µM.

In the case of H-GMASKAGAIAGKIAKVALKAL-NH2, in series [1], the CC50 at 144 h is over 50.8 µM. Besides, the concentration for a half-maximal effect (EC50) in series [2] is over 50.8 µM.

On to `CC[C@H](C)[C@H](NC(=O)[C@@H]1CCCN1C(=O)[C@H](Cc1cnc[nH]1)NC(=O)[C@H](CCCCN)NC(=O)[C@@H]1CCCN1C(=O)[C@@H](N)CCCNC(=N)N)C(=O)N[C@@H](CCCCN)C(=O)N[C@@H](Cc1cnc[nH]1)C(=O)N[C@@H](CCC(N)=O)C(=O)NCC(=O)N[C@@H](CC(C)C)C(=O)N1CCC[C@H]1C(=O)N[C@@H](CCC(N)=O)C(=O)N[C@@H](CCC(=O)O)C(=O)N[C@H](C(=O)N[C@@H](CC(C)C)C(=O)N[C@@H](CC(N)=O)C(=O)N[C@@H](CCC(=O)O)C(=O)N[C@@H](CC(N)=O)C(=O)N[C@@H](CC(C)C)C(=O)N[C@@H](CC(C)C)C(=O)N[C@@H](CCCNC(=N)N)C(=O)N[C@@H](Cc1ccccc1)C(=O)O)C(C)C` [ISRACIDIN], for which the CC50 at 144 h in series [1] was over 36.2 µM. For the same compound, in series [2], the concentration giving a half-maximal response (EC50) is over 36.2 µM.

Take `Cc1cn([C@H]2C[C@H](N=[N+]=[N-])[C@@H](CO)O2)c(=O)[nH]c1=O` [ZIDOVUDINE]: the CC50 at 144 h in series [1] is over 0.5 µM.

Regarding H-GNNRPVYIPQPRPPHPRI-OH [Apidaecin IA], in series [1], the CC50 at 144 h was over 47.4 µM. Moreover, the concentration giving a half-maximal response (EC50) in series [2] was over 47.4 µM.

In the case of H-GLWEKIDKFASII-OH, the CC50 at 144 h in series [1] was over 65.8 µM. Also, in series [2], the EC50 is over 65.8 µM.

On to H-INLKAIAALAKKLL-OH, for which, in series [1], the CC50 at 144 h is over 67.6 µM. In addition, the EC50 in series [2] is over 67.6 µM.

For H-GIFDKLAKEISIW-OH, in series [1], the CC50 at 144 h was over 65.8 µM. Further, in series [2], the EC50 was over 65.8 µM.

For the compound `CC[C@H](C)[C@H](NC(=O)[C@H](CC(C)C)NC(=O)[C@H](C)NC(=O)[C@@H]1CCCN1C(=O)[C@H](CCCNC(=N)N)NC(=O)[C@@H](N)Cc1ccccc1)C(=O)N[C@H](C(=O)N[C@@H](CCCNC(=N)N)C(=O)N[C@H](C(=O)N[C@@H](CCCCN)C(=O)NCC(=O)N[C@H](C(=O)N[C@@H](CCCNC(=N)N)C(=O)N[C@@H](CC(C)C)C(=O)O)[C@H](C)O)[C@H](C)O)C(C)C` [Hyposin-5] (H-FRPALIVR[aThr]KG[aThr]RL-OH), the CC50 at 144 h in series [1] is over 61.4 µM. In addition, in series [2], the EC50 is over 61.4 µM.

In the case of “H-GLADFLNKAVGKVVDFVKS-NH2 [Desertcolin 1]”, the CC50 at 144 h in series [1] was over 49.9 µM. Also, the EC50 in series [2] was over 49.9 µM.

With H-GKPRPYSPRPTSHPRPIRV-OH [DROSOCIN], the CC50 at 144 h in series [1] was over 45.5 µM. Moreover, the EC50 in series [2] was over 45.5 µM.
